# How the values were obtained:
# Clostridioides difficile = experiment: In vitro activity against Clostridium difficile (ATCC 9689); assay type: functional
# Prevotella disiens = experiment: In vitro activity against Bacteroides disiens (ATCC 29426); assay type: functional
# Summary of the method: (§1)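 MIC determined under anaerobic conditions on Wilkins-Chalgren agar.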
# Fusobacterium nucleatum = experiment: In vitro activity against Fusobacterium nucleatum (ATCC 25586); assay type: functional; summary of the method: as §1
# [1] = Solubility in aqueous media urine, pH 5.1; assay type: physicochemical; conditions: read-out: S
# Staphylococcus aureus [2] = experiment: In vitro activity against Staphylococcus aureus (A5177); assay type: functional
# Summary of the method: (§2)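 MIC determined by agar dilution on brain-heart infusion agar under aerobic conditions.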
# Bacteroides fragilis [3] = experiment: In vitro activity against Bacteroides fragilis (784); assay type: functional; summary of the method: as §1
# [4] = Solubility in aqueous media 0.15Nacetate, pH 6.1; assay type: physicochemical; conditions: 0.15 N acetate, read-out: S
# Klebsiella aerogenes = experiment: In vitro activity against Enterobacter aerogenes (ATCC 13048).; assay type: functional; summary of the method: as §2
# Peptostreptococcus sp. = experiment: In vitro activity against Peptostreptococcus sp.(TB-11); assay type: functional, peptostreptococcus s
# Summary of the method: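 MIC for anaerobic bacteria, measured on Wilkins-Chalgren agar.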
# Bacteroides fragilis [5] = experiment: In vitro activity against Bacteroides fragilis (SFM2929-1); assay type: functional; summary of the method: as §1
# Mus musculus [6] = experiment: In vivo activity against Escherichia coli Juhl(100X LD50), when administered sc(each compound tested at 3 doses with 10 animals); assay type: functional
# Summary of the method: (§3)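 Mice were challenged intraperitoneally with the organism. The compound was given subcutaneously as a total dose split into equal portions at 1 and 5 h post-infection. Three doses were used, with 10 animals per dose.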
# [7] = Solubility in aqueous media 0.1 N chloride, pH 6.5; assay type: physicochemical; conditions: read-out: S
# Staphylococcus aureus [8] = experiment: In vitro activity against Staphylococcus aureus(45 RAR2); assay type: functional; summary of the method: as §2
# Mus musculus [9] = experiment: In vivo activity against Pseudomonas aeruginosa A5007 (100X LD50), administered sc( each compound tested at 3 doses with 10 animals); assay type: functional; summary of the method: as §3
# Mus musculus [10] = experiment: In vivo activity against Escherichia coli Juhl(100X LD50), when administered po(each compound tested at 3 doses with 10 animals); assay type: functional
# Summary of the method: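 Mice were challenged intraperitoneally with the organism. The compound was given orally as a total dose split into equal portions at 1 and 5 h post-infection. Three doses were used, with 10 animals per dose.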
# Micrococcus luteus = experiment: In vitro activity against Micrococcus luteus (ATCC 4698); assay type: functional; summary of the method: as §2
# Escherichia coli [11] = experiment: In vitro activity against Escherichia coli Juhl; assay type: functional
# Summary of the method: (§4)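 MIC for aerobic bacteria, measured on brain-heart infusion agar.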
# Thomasclavelia ramosa = experiment: In vitro activity against Clostridium romosum (7); assay type: functional
# [12] = test system: Prevotella melaninogenica; experiment: In vitro activity against Bacteroides melaninogenicus (ATCC 25845).; assay type: functional; summary of the method: as §1
# [13] = Solubility in aqueous media urine, pH 7.0; assay type: physicochemical; conditions: read-out: S
# Staphylococcus aureus [14] = experiment: In vitro activity against Staphylococcus aureus(CMX 553); assay type: functional; summary of the method: as §2
# [15] = test system: Staphylococcus epidermidis; experiment: In vitro activity against Staphylococcus epidermidis (3519); assay type: functional; summary of the method: as §2
# Staphylococcus aureus [16] = experiment: In vitro activity against Staphylococcus aureus(CMX 686B); assay type: functional; summary of the method: as §2
# Bacteroides fragilis [17] = experiment: In vitro activity against Bacteroides fragilis (SFM2975-7); assay type: functional; summary of the method: as §1
# [18] = Solubility in aqueous media 0.15 N sulfate, pH 5.4; assay type: physicochemical; conditions: read-out: S
# Streptococcus pyogenes = experiment: In vitro activity against Streptococcus pyogenes (2548 INDUC).; assay type: functional; summary of the method: as §2
# Escherichia coli [19] = experiment: In vitro activity against Escherichia coli (KNK437); assay type: functional; summary of the method: as §4
# Parvimonas micra = experiment: In vitro activity against Peptostreptococcus micros (ATCC 33270); assay type: functional; summary of the method: as §1
# [20] = test system: Bacteroides thetaiotaomicron; experiment: In vitro activity against Bacteroides thetaiotaomicron (SFM2975-2); assay type: functional; summary of the method: as §1
# Bacteroides fragilis [21] = experiment: In vitro activity against Bacteroides fragilis (SFM2906A); assay type: functional; summary of the method: as §1
# Streptococcus agalactiae = experiment: In vitro activity against Streptococcus agalactiae (CMX 508).; assay type: functional; summary of the method: as §2
# Enterococcus faecium = experiment: In vitro activity against Enterococcus faecium (ATCC 8043).; assay type: functional; summary of the method: as §2
# Pseudomonas aeruginosa = experiment: In vitro activity against Pseudomonas aeruginosa (A5007).; assay type: functional; summary of the method: as §2
# Bacteroides fragilis [22] = experiment: In vitro activity against Bacteroides fragilis (UC-2); assay type: functional; summary of the method: as §1
# [23] = test system: Bacteroides thetaiotaomicron; experiment: In vitro activity against Bacteroides thetaiotaomicron (ATCC 29742); assay type: functional; summary of the method: as §1
# [24] = Solubility in aqueous media Ringer''s buffer, pH 7.4; assay type: physicochemical
# [25] = Solubility in aqueous media 0.15 N phosphate, pH 5.6; assay type: physicochemical; conditions: read-out: S
# Bacteroides fragilis [26] = experiment: In vitro activity against Bacteroides fragilis (105AT25285); assay type: functional; summary of the method: as §1
smiles,measurement,setting,value
Cl.N[C@H]1CCN(c2nc3c(cc2F)c(=O)c(C(=O)O)cn3-c2ccc(F)cc2F)C1,MIC,Clostridioides difficile,1 µg/mL
same,MIC,Prevotella disiens,1 µg/mL
same,MIC,Fusobacterium nucleatum,0.25 µg/mL
same,solubility,[1],32.4 µg/mL
same,MIC,Staphylococcus aureus [2],0.05 µg/mL
same,MIC,Bacteroides fragilis [3],0.25 µg/mL
same,solubility,[4],4.1 µg/mL
same,MIC,Klebsiella aerogenes,0.05 µg/mL
same,MIC,Peptostreptococcus sp.,0.25 µg/mL
same,MIC,Bacteroides fragilis [5],0.25 µg/mL
same,ED50,Mus musculus [6],0.2 mg/kg
same,solubility,[7],4.5 µg/mL
same,MIC,Staphylococcus aureus [8],0.05 µg/mL
same,ED50,Mus musculus [9],19.1 mg/kg
same,ED50,Mus musculus [10],0.8 mg/kg
same,MIC,Micrococcus luteus,0.78 µg/mL
same,MIC,Escherichia coli [11],0.02 µg/mL
same,MIC,Thomasclavelia ramosa,0.5 µg/mL
same,MIC,[12],0.5 µg/mL
same,solubility,[13],17.1 µg/mL
same,MIC,Staphylococcus aureus [14],0.05 µg/mL
same,MIC,[15],0.05 µg/mL
same,MIC,Staphylococcus aureus [16],0.05 µg/mL
same,MIC,Bacteroides fragilis [17],0.5 µg/mL
same,solubility,[18],8.7 µg/mL
same,MIC,Streptococcus pyogenes,0.1 µg/mL
same,MIC,Escherichia coli [19],0.1 µg/mL
same,MIC,Parvimonas micra,0.06 µg/mL
same,MIC,[20],1 µg/mL
same,MIC,Bacteroides fragilis [21],0.25 µg/mL
same,MIC,Streptococcus agalactiae,0.2 µg/mL
same,MIC,Enterococcus faecium,0.1 µg/mL
same,MIC,Pseudomonas aeruginosa,0.1 µg/mL
same,MIC,Bacteroides fragilis [22],0.25 µg/mL
same,MIC,[23],0.5 µg/mL
same,solubility,[24],13 µg/mL
same,solubility,[25],4.3 µg/mL
same,MIC,Bacteroides fragilis [26],0.25 µg/mL

# — ChEMBL document CHEMBL1124180, “Asymmetric synthesis and properties of the enantiomers of the antibacterial agent 7-(3-aminopyrrolidin-1-yl)-1-(2,4-difluorophenyl)-1,4-dihydro-6- fluoro-4-oxo-1,8-naphthyridine-3-carboxylic acid hydrochloride” (J Med Chem, 1988)
